In brackets after ≈: the same amount, converted by molar mass. Activity calls are given as the source filed them. No cut-off for these calls is given here.
Key:
[1] = tested on: Staphylococcus aureus; assay: Antibacterial activity against log-phase methicillin-resistant Staphylococcus aureus ATCC 33591 assessed as growth inhibition after 24 hrs by broth microdilution method; assay type: functional; settings: ATCC 33591, 24 h
Summary of the method: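 CLSI broth microdilution; 10^5 CFU/mL log-phase bacteria in cation-adjusted Mueller-Hinton broth with 2% NaCl, two-fold serial dilutions from 64 to 0.031 μg/mL; aerobic incubation 24 h at 37 °C; growth read as OD600; MIC = lowest concentration giving ≥90% growth inhibition.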

[2] = tested on: Staphylococcus aureus; assay: Antibacterial activity against log-phase methicillin-sensitive Staphylococcus aureus 8325-4 assessed as growth inhibition after 24 hrs by broth microdilution method; assay type: functional; settings: 8325-4, 24 h
Summary of the method: (§1)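 CLSI broth microdilution. Log-phase bacteria at 10^5 CFU/mL with two-fold serial dilutions (64 to 0.031 μg/mL). S. aureus tested in cation-adjusted Mueller-Hinton broth; E. faecalis in brain–heart infusion broth. Aerobic incubation 24 h at 37 °C. OD600 read; MIC is the lowest concentration giving ≥90% growth inhibition.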

[3] = tested on: Enterococcus faecalis; assay: Antibacterial activity against log-phase vancomycin-resistant Enterococcus faecalis ATCC 51575 assessed as growth inhibition after 24 hrs by broth microdilution method; assay type: functional; settings: ATCC 51575, 24 h
Summary of the method: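 CLSI broth microdilution in brain–heart infusion broth; log-phase bacteria at 10^5 CFU/mL, two-fold serial dilutions 64 to 0.031 μg/mL; 24 h aerobic incubation at 37 °C; OD600 read-out; MIC taken as lowest concentration inhibiting growth ≥90%.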

[4] = tested on: Enterococcus faecalis; assay: Antibacterial activity against log-phase vancomycin-sensitive Enterococcus faecalis ATCC 19433 assessed as growth inhibition after 24 hrs by broth microdilution method; assay type: functional; settings: ATCC 19433, 24 h; summary of the method: as §1
[5] = target: T1, Cell division protein FtsZ (Staphylococcus aureus) (UniProt P0A031); assay: Induction of Staphylococcus aureus FtsZ polymerization at 40 ug/ml measured for 60 mins by microtiter plate-based light scattering assay
T1 sequence (whole entry): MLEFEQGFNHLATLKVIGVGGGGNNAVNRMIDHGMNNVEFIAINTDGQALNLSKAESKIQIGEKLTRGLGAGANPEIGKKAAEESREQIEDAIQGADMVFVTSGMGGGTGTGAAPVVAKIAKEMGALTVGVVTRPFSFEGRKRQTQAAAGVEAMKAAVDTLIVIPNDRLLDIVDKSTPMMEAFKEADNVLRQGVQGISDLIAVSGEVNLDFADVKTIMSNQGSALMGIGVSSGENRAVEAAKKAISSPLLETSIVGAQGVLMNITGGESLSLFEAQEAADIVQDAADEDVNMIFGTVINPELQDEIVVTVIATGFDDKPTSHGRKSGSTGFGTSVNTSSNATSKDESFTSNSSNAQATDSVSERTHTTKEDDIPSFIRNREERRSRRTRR
Summary of the method: (§2)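 Turbidity assay. 10 μM SaFtsZ plus compound (0–40 μg/mL) in 50 mM Tris HCl pH 7.4, 50 mM KCl, 2 mM magnesium acetate, 5 mM CaCl2, pre-equilibrated 10 min at room temperature. Started by adding 1 mM GTP or FtsZ; A340 followed for 60 min at 25 °C. For polymer stability, 1 mM GDP added mid-run.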

[6] = target: T1, Cell division protein FtsZ (Staphylococcus aureus); assay: Induction of Staphylococcus aureus FtsZ polymerization at 40 ug/ml measured for 60 mins by microtiter plate-based light scattering assay in presence of GTP
[7] = target: T1, Cell division protein FtsZ (Staphylococcus aureus); assay: Residual Staphylococcus aureus GTPase activity assessed as inorganic phosphate release upon GTP hydrolysis at 40 ug/ml preincubated for 10 mins before substrate addition measured after 2 hrs by malachite green based colorimetric analysis
[8] = target: T1, Cell division protein FtsZ (Staphylococcus aureus); assay: Induction of Staphylococcus aureus FtsZ polymerization measured for 60 mins by microtiter plate-based light scattering assay; summary of the method: as §2
[9] = tested on: HEK293; assay: Cytotoxicity against human HEK293 cells after 4 days by MTT assay; assay type: cell-based; settings: HEK293, 96 h
Summary of the method: (§3)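 MTT assay. HEK293 or MDCK cells kept at 37 °C, 5% CO2 in DMEM, seeded at 1500 cells per well. Continuous 4-day exposure to varying drug concentrations in triplicate wells, with a drug-free control. MTT read at end of day 4; IC50 determined.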

[10] = tested on: MDCK; assay: Cytotoxicity against dog MDCK cells after 4 days by MTT assay; assay type: cell-based; settings: Canis lupus familiaris, 96 h; summary of the method: as §3
[11] = tested on: HEK293; assay: Cytotoxicity against human HEK293 cells at 10 uM after 4 days by MTT assay; assay type: cell-based; settings: hek293, 96 h; summary of the method: as §3

Compound: CCC[C@@H]1C[C@@H](C(=O)N[C@@H]([C@H]2O[C@H](SC)[C@H](O)[C@@H](O)[C@H]2O)[C@H](C)Cl)N(C)C1 [CLINDAMYCIN]
- MIC90 [1]: > 64 µg/mL
- MIC90 [2]: 0.03 µg/mL (≈ 0.0706 µM)
- MIC90 [3]: > 64 µg/mL
- MIC90 [4]: 2 µg/mL (≈ 4.71 µM)

Compound: COc1cc2cc(-c3cccc(-c4ccc(C(C)(C)C)cc4)c3)nc(C)c2cc1OC
- Activity [5]: inactive
- MIC90 [1]: > 64 µg/mL
- MIC90 [2]: > 64 µg/mL
- MIC90 [3]: > 64 µg/mL
- MIC90 [4]: > 64 µg/mL

Compound: COc1cc2cc(-c3cccc(C(C)(C)C)c3)nc(CCN)c2cc1OC
- Activity [6]: Active
- residual activity [7]: 59.7%
- Activity [5]: Active
- Activity [8]: Dose-dependent effect
- IC50 [9]: 2.2 µM
- MIC90 [1]: 16 µg/mL (≈ 43.9 µM)
- IC50 [10]: 2.2 µM
- MIC90 [2]: 16 µg/mL (≈ 43.9 µM)
- MIC90 [3]: 16 µg/mL (≈ 43.9 µM)
- MIC90 [4]: 16 µg/mL (≈ 43.9 µM)

Compound: COc1cc2cc(-c3cccc(-c4ccccc4)c3)nc(C#N)c2cc1OC
- MIC90 [1]: > 64 µg/mL
- MIC90 [2]: > 64 µg/mL
- MIC90 [3]: > 64 µg/mL
- MIC90 [4]: > 64 µg/mL

Compound: COc1cc2cc(-c3cccc(-c4ccccc4)c3)nc(N=C(N)N)c2cc1OC
- IC50 [9]: 2.2 µM
- MIC90 [1]: 4 µg/mL (≈ 10 µM)
- IC50 [10]: 2.2 µM
- MIC90 [2]: 8 µg/mL (≈ 20.1 µM)
- MIC90 [3]: 8 µg/mL (≈ 20.1 µM)
- MIC90 [4]: 8 µg/mL (≈ 20.1 µM)

Compound: CNc1nc(-c2cccc(-c3ccccc3)c2)cc2cc(OC)c(OC)cc12
- MIC90 [1]: > 64 µg/mL
- MIC90 [2]: > 64 µg/mL
- MIC90 [3]: > 64 µg/mL
- MIC90 [4]: > 64 µg/mL

Compound: COc1ccc2cc3[n+](cc2c1OC)CCc1cc2c(cc1-3)OCO2 [BERBERINE]
- Activity [5]: inactive
- MIC90 [1]: > 64 µg/mL
- MIC90 [2]: > 64 µg/mL
- MIC90 [3]: > 64 µg/mL
- MIC90 [4]: > 64 µg/mL

Compound: COc1cc2cc(-c3cccc(-c4ccccc4)c3)nc(CN)c2cc1OC
- IC50 [9]: 3 µM
- MIC90 [1]: 16 µg/mL (≈ 43.2 µM)
- IC50 [10]: 7 µM
- MIC90 [2]: 8 µg/mL (≈ 21.6 µM)
- MIC90 [3]: > 64 µg/mL
- MIC90 [4]: > 64 µg/mL

Compound: COc1cc2cc(-c3cccc(-c4ccccc4)c3)[n+](C)c(C)c2c(OC)c1OC.[I-]
- MIC90 [1]: 8 µg/mL
- MIC90 [2]: 8 µg/mL
- MIC90 [3]: 32 µg/mL
- MIC90 [4]: 32 µg/mL

Compound: COc1cc2cc(-c3cccc(-c4ccc(C(C)(C)C)cc4)c3)nc(CN=C(N)N)c2cc1OC
- MIC90 [1]: 4 µg/mL (≈ 8.54 µM)
- MIC90 [2]: 4 µg/mL (≈ 8.54 µM)
- Activity [11]: Non-toxic
- MIC90 [3]: 16 µg/mL (≈ 34.1 µM)
- MIC90 [4]: 8 µg/mL (≈ 17.1 µM)

Compound: COc1cc2cc(-c3cccc(-c4ccc(-c5ccccc5)cc4)c3)nc(C)c2cc1OC
- MIC90 [1]: > 64 µg/mL
- MIC90 [2]: > 64 µg/mL
- MIC90 [3]: > 64 µg/mL
- MIC90 [4]: > 64 µg/mL

Compound: COc1cc2cc(-c3cccc(-c4ccccc4)c3)nc(N(C)C)c2cc1OC
- MIC90 [1]: > 64 µg/mL
- MIC90 [2]: > 64 µg/mL
- MIC90 [3]: > 64 µg/mL
- MIC90 [4]: > 64 µg/mL

Compound: COc1cc2cnc(-c3cccc(-c4ccccc4)c3)cc2cc1OC
- MIC90 [1]: > 64 µg/mL
- MIC90 [2]: > 64 µg/mL
- MIC90 [3]: > 64 µg/mL
- MIC90 [4]: > 64 µg/mL

Compound: CC[C@H]1OC(=O)[C@H](C)[C@@H](O[C@H]2C[C@@](C)(OC)[C@@H](O)[C@H](C)O2)[C@H](C)[C@@H](O[C@@H]2O[C@H](C)C[C@H](N(C)C)[C@H]2O)[C@](C)(O)C[C@@H](C)C(=O)[C@H](C)[C@@H](O)[C@]1(C)O [ERYTHROMYCIN]
- MIC90 [1]: > 64 µg/mL
- MIC90 [2]: 0.1 µg/mL (≈ 0.136 µM)
- MIC90 [3]: > 64 µg/mL
- MIC90 [4]: 1 µg/mL (≈ 1.36 µM)

Compound: COc1cc2cc(-c3cccc(-c4ccccc4)c3)nc(C)c2c(OC)c1OC
- MIC90 [1]: > 64 µg/mL
- MIC90 [2]: > 64 µg/mL
- MIC90 [3]: > 64 µg/mL
- MIC90 [4]: > 64 µg/mL

Compound: CN[C@H](CC(C)C)C(=O)N[C@H]1C(=O)N[C@@H](CC(N)=O)C(=O)N[C@H]2C(=O)N[C@H]3C(=O)N[C@H](C(=O)N[C@H](C(=O)O)c4cc(O)cc(O)c4-c4cc3ccc4O)[C@H](O)c3ccc(c(Cl)c3)Oc3cc2cc(c3O[C@@H]2O[C@H](CO)[C@@H](O)[C@H](O)[C@H]2O[C@H]2C[C@](C)(N)[C@H](O)[C@H](C)O2)Oc2ccc(cc2Cl)[C@H]1O [VANCOMYCIN]
- residual activity [7]: 99.7%
- Activity [5]: inactive
- MIC90 [1]: 2 µg/mL (≈ 1.38 µM)
- MIC90 [2]: 1 µg/mL (≈ 0.69 µM)
- MIC90 [3]: > 64 µg/mL
- MIC90 [4]: 1 µg/mL (≈ 0.69 µM)

Reference: ChEMBL document CHEMBL2203109, “3-Phenyl substituted 6,7-dimethoxyisoquinoline derivatives as FtsZ-targeting antibacterial agents” (Bioorg Med Chem, 2012)
